Test results taken from ChEMBL document CHEMBL4706745, “Balanced Intersystem Crossing in Iodinated Silicon-Fluoresceins Allows New Class of Red Shifted Theranostic Agents” (ACS Med Chem Lett, 2021).
The source made the active and inactive calls. The rule behind the calls is not given here.

Assays:
MDA-MB-231 [1] = assay: Phototoxicity against human MDA-MB-231 cells assessed as reduction in cell viability irradiated with 595 and 630 nanometer LED light and further incubated for 24 hrs by MTT assay; format: functional, cell-based; details: dose 0.5-20 µM
Procedure, shortened: (§1)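 MTT viability assay. Cells incubated with 0.5–20 μM, then irradiated with a 595 nm (9.83 mW/cm2) or 630 nm (24.3 mW/cm2) LED for 1 or 2 h, followed by 23 or 22 h dark respectively. Light alone and vehicle controls included. Mean ± SD, n = 4.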

HCT-116 [2] = assay: Phototoxicity against human HCT-116 cells assessed as reduction in cell viability irradiated with 595 and 630 nanometer LED light and further incubated for 24 hrs by MTT assay; format: functional, cell-based; details: dose 0.5-20 µM; procedure, shortened: as §1
MDA-MB-231 [3] = assay: Cytotoxicity against human MDA-MB-231 cells assessed as reduction in cell viability at 0.5 to 20 uM incubated for 24 hrs by MTT assay; format: cell-based; details: mda-mb-231, 24 h, dose 0.5-20 µM
Procedure, shortened: (§2)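 Cells exposed to 0.5–20 μM for 24 h in the dark, then assessed by MTT for viability. Vehicle control included. Mean ± SD, n = 4.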

HCT-116 [4] = assay: Cytotoxicity against human HCT-116 cells assessed as reduction in cell viability at 0.5 to 20 uM incubated for 24 hrs by MTT assay; format: cell-based; details: hct-116, 24 h, dose 0.5-20 µM; procedure, shortened: as §2
MDA-MB-231 [5] = assay: Induction of ROS generation in human MDA-MB-231 cells at 5 uM irradiated with 595 +/- 5 nanometer LED light for 2 hr by DCFH2-DA staining based confocal microscopic analysis; format: functional, cell-based
Procedure, shortened: (§3)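 Cells loaded with 5 μM compound and the ROS sensor DCFH2-DA; kept dark or irradiated with a 595 nm LED for 2 h, with or without NaN3 as singlet oxygen quencher. Green emission imaged by confocal microscopy. Controls: DMSO 0.5% vehicle and H2O2 (500 μM, 2 h) as positive control.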

HCT-116 [6] = assay: Induction of ROS generation in human HCT-116 cells at 5 uM irradiated with 595 +/- 5 nanometer LED light for 2 hr by DCFH2-DA staining based confocal microscopic analysis; format: functional, cell-based; procedure, shortened: as §3
MDA-MB-231 [7] = assay: Induction of ROS generation in human MDA-MB-231 cells at 5 uM incubated for 2 hr by DCFH2-DA staining based confocal microscopic analysis; format: cell-based; details: mda-mb-231, 2 h; procedure, shortened: as §3
HCT-116 [8] = assay: Induction of ROS generation in human HCT-116 cells at 5 uM incubated for 2 hr by DCFH2-DA staining based confocal microscopic analysis; format: cell-based; details: hct-116, 2 h; procedure, shortened: as §3
MDA-MB-231 [9] = assay: Induction of apoptosis in human MDA-MB-231 cells assessed as increase in necrotic cells at 5 uM irradiated with 595 +/- 5 nanometer LED light for 2 hrs by annexin V-FITC and PI staining based confocal microscopic analysis; format: functional, cell-based
Procedure, shortened: (§4)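 Cells treated with 5 μM and either kept dark or irradiated 2 h with a 595 nm LED, with or without NaN3. Annexin V-FITC (early apoptosis) and PI (late apoptosis/necrosis) staining 30 min after PDT, then confocal imaging. DMSO 0.5% vehicle control.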

HCT-116 [10] = assay: Induction of apoptosis in human HCT-116 cells assessed as increase in necrotic cells at 5 uM irradiated with 595 +/- 5 nanometer LED light for 2 hrs by annexin V-FITC and PI staining based confocal microscopic analysis; format: functional, cell-based; procedure, shortened: as §4
[11] = Drug uptake in human MDA-MB-231 cells assessed as cytosolic red emission at 5 uM incubated for 2 hrs by Hoechst-33342 staining based confocal microscopic analysis; format: ADME, cell-based; details: mda-mb-231, 2 h
Procedure, shortened: (§5)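 Cells incubated with 5 μM for 2 h and washed before confocal imaging of intracellular red emission.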

[12] = Drug uptake in human HCT-116 cells assessed as cytosolic red emission at 5 uM incubated for 2 hrs by Hoechst-33342 staining based confocal microscopic analysis; format: ADME, cell-based; details: hct-116, 2 h; procedure, shortened: as §5
[13] = Induction of singlet oxygen generation in DMSO/ADMDA solution assessed as decrease in ADMDA absorption irradiated with 595 nanometer LED light at 5 uM; format: functional
Procedure, shortened: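 5 μM compound mixed with the water-soluble trap ADMDA in oxygen-saturated PBS (pH 7.4, 0.5% DMSO), then LED irradiated (595 nm at 9.83 mW/cm2). Decrease in ADMDA absorption monitored, with the first 40 s kept in the dark.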

[14] = Induction of singlet oxygen generation in DMSO solution using singlet oxygen sensor green assessed as increase in SOSG intensity irradiated with 595 nanometer LED light at 5 uM; format: functional
Procedure, shortened: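 5 μM compound with singlet oxygen sensor green (SOSG); increase in SOSG emission monitored during 595 nm LED irradiation (9.83 mW/cm2).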

[15] = Induction of singlet oxygen generation in DMSO/ADMDA solution assessed as decrease in ADMDA absorption irradiated with 630 nanometer LED light at 5 uM; format: functional
[16] = Induction of singlet oxygen generation in DMSO solution using singlet oxygen sensor green assessed as increase in SOSG intensity irradiated with 630 nanometer LED light at 5 uM; format: functional
[17] = Photostability in pH 7.4 PBS buffer at 614/630 nanometer irradiated with 595 nanometer LED light for 2 hrs by measuring fluorescence peak; format: physicochemical; details: pH 7.4, 2 h
Procedure, shortened: (§6)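 Absorption at 614 nm and emission at 630 nm tracked under continuous 595 or 630 nm LED irradiation for 2 h in PBS (pH 7.4, 0.5% DMSO).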

[18] = Photostability in pH 7.4 PBS buffer at 614/630 nanometer irradiated with 630 nanometer LED light for 2 hrs by measuring fluorescence peak; format: physicochemical; details: pH 7.4, 2 h; procedure, shortened: as §6
MDA-MB-231 [19] = assay: Induction of apoptosis in human MDA-MB-231 cells at 5 uM irradiated with 595 +/- 5 nanometer LED light for 2 hrs in presence of NaN3 by annexin V-FITC and PI staining based confocal microscopic analysis; format: functional, cell-based; procedure, shortened: as §4
HCT-116 [20] = assay: Induction of apoptosis in human HCT-116 cells at 5 uM irradiated with 595 +/- 5 nanometer LED light for 2 hrs in presence of NaN3 by annexin V-FITC and PI staining based confocal microscopic analysis; format: functional, cell-based; procedure, shortened: as §4
[21] = Induction of singlet oxygen generation in pH 7.4 DMSO solution at 614 nanometer assessed as singlet oxygen quantum yield irradiated with 595 nanometer LED light; format: functional
[22] = Induction of singlet oxygen generation in pH 7.4 DMSO solution at 614 nanometer assessed as singlet oxygen quantum yield irradiated with 630 nanometer LED light; format: functional
[23] = Fluorescence property of the compound in pH 7.4 PBS buffer assessed as fluorescence quantum yield by fluorescence spectrophotometric method; format: physicochemical

Drug uptake [11]: Active
Drug uptake [12]: Active
Stabilty [17]: Stable
Stabilty [18]: Stable
Activity [23]: 11%
Compound: C[Si]1(C)C2=C(I)C(=O)C(I)=CC2=C(c2ccccc2C(=O)O)c2cc(I)c(O)c(I)c21
inhibition (MDA-MB-231 [1]): Dose-dependent effect
inhibition (HCT-116 [2]): Dose-dependent effect
Activity (MDA-MB-231 [3]): Non-Toxic
Activity (HCT-116 [4]): Non-Toxic
Activity (MDA-MB-231 [5]): Active
Activity (HCT-116 [6]): Active
Activity (MDA-MB-231 [7]): Non-Toxic
Activity (HCT-116 [8]): Non-Toxic
Activity (MDA-MB-231 [9]): inactive
Activity (HCT-116 [10]): inactive
Activity [13]: Active
Activity [14]: Active
Activity [15]: Active
Activity [16]: Active
Activity (MDA-MB-231 [19]): inactive
Activity (HCT-116 [20]): inactive
Activity [21]: 45%
Activity [22]: 30%
